The test system of data set [1] is Mus musculus. Put plainly: Antiinflammatory activity in C57BL/6 mouse assessed as inhibition of zymosan-induced mononuclear cells recruitment in synovial cavity at 0.7 to 70 mg/kg, po administered 1 hr prior to zymosan challenge measured after 6 to 24 hrs by Grunwald-Giemsa-stained cytospin smear. Type of data set: functional, organism-based.
For data set [2], the system named is Mus musculus. Kind of data set: Antiinflammatory activity in C57BL/6 mouse assessed as inhibition of zymosan-induced paw edema at 10 to 50 mg/kg, po administered 1 hr prior to zymosan challenge measured after 4 hrs by plethysmography. Type of data set: functional, organism-based. The method, boiled down:
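C57BL/6 mice dosed orally (1−50 mg/kg) before intraplantar zymosan (100 μg/paw in 50 μL saline); contralateral paw got saline. Volume measured by plethysmography at 4 h, edema taken as right minus left paw (μL).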

Data set [3] has as its system Mus musculus. Kind of data set: Antiinflammatory activity in zymosan-induced C57BL/6 mouse pleurisy model assessed as reduction in neutrophil influx in thoracic cavity at 10 to 50 mg/kg, po administered 1 hr prior to zymosan challenge measured after 4 hrs using Grunwald-Giemsa-stained cytospin smear by light microscopy. It is filed as functional, organism-based. The method, boiled down: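 Oral pretreatment 1 h before intrathoracic zymosan (100 μg/cavity in 100 μL saline). Cavities washed at 4 h with 1 mL PBS/10 mM EDTA. Total leukocytes counted on a particle counter, differentials from May-Grünwald-Giemsa cytospins (×10^6/cavity). Supernatant after 400g 10 min assayed for total protein by Bradford.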

Data set [4] has as its system Mus musculus. Kind of data set: Antiinflammatory activity in C57BL/6 mouse assessed as inhibition of zymosan-induced neutrophil migration in articular cavity at 7 mg/kg, po administered 1 hr prior to zymosan challenge measured at 24 hrs relative to control. Type of data set: functional. Particulars: C57BL/6, po. The method in brief: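 Male C57BL/6 mice, fasted overnight, dosed orally (vehicle saline/water, 200 μL) or i.p. 1 h before zymosan (500 μg in 25 μL saline, i.a., left knee). Knee swelling measured as change in transverse diameter from basal by digital caliper (mm). Synovial washes (PBS/EDTA) counted on a particle counter; differentials from May-Grünwald-Giemsa cytospins, cells ×10^5/cavity. Sampled at 6 and/or 24 h; seven mice/group.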

In data set [5] the test system is Mus musculus. Kind of data set: Antiinflammatory activity in C57BL/6 mouse assessed as inhibition of zymosan-induced synovial hyperplasia at 7 mg/kg, po administered 1 hr prior to zymosan challenge measured at 6 to 24 hrs by hematoxylin and eosin staining-based optical microscopy. Type of data set: functional, organism-based. The method in brief:
(§1)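 Mice dosed orally or i.p. 1 h before i.a. zymosan (500 μg/cavity) or saline. Whole knees taken at 6 and 24 h from six mice, fixed in 10% formalin 48 h, decalcified in 10% EDTA/PBS 1−2 weeks, paraffin-embedded. 5 μm sections H&E-stained and examined by light microscopy. Parameter scores summed into an arthritis index; means ± SEM, two experiments.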

Data set [6] has as its system Mus musculus. Put plainly: Antiinflammatory activity in C57BL/6 mouse assessed as inhibition of zymosan-induced infiltration of inflammatory cells into synovial tissue at 7 mg/kg, po administered 1 hr prior to zymosan challenge measured at 6 to 24 hrs by hematoxylin and eosin staining-based optical microscopy. It is filed as functional, organism-based. The method, boiled down: as §1

Data set [7] has as its system Mus musculus. Put plainly: Antiinflammatory activity in C57BL/6 mouse assessed as inhibition of zymosan-induced IL6 production in cell-free supernatant of knee joint synovial washes at 7 mg/kg, po administered 1 hr prior to zymosan challenge measured at 6 to 24 hrs by sandwich ELISA method. Type of data set: functional, organism-based. The method, boiled down: (§2)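 Male C57BL/6 mice (18−22 g), fasted overnight, dosed orally (in filtered water, 200 μL) or i.p. 1 h before i.a. zymosan (500 μg in 25 μL saline) into left knee; contralateral knee got vehicle. Synovial cavity washed twice with 150 μL PBS/10 mM EDTA at 6 and 24 h; washes spun 400g 10 min, 4 °C. Cytokines measured by sandwich ELISA, LTB4/PGE2 by EIA (pg/mL); six mice/group, two experiments.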
(ELISA stands for enzyme-linked immunosorbent assay.)

The subject of data set [8] is Mus musculus. Kind of data set: Antiinflammatory activity in C57BL/6 mouse assessed as inhibition of zymosan-induced PGE2 production in cell-free supernatant of knee joint synovial washes at 7 mg/kg, po administered 1 hr prior to zymosan challenge measured at 6 to 24 hrs by immunosorbent assay. Type of data set: functional, organism-based. The method in brief: as §2

In data set [9] the test system is Mus musculus. Put plainly: Antiinflammatory activity in C57BL/6 mouse assessed as inhibition of zymosan-induced LTB4 production in cell-free supernatant of knee joint synovial washes at 7 mg/kg, po administered 1 hr prior to zymosan challenge measured at 6 to 24 hrs by immunosorbent assay. Type of data set: functional, organism-based. The method, boiled down: as §2

The nature of data set [10]: Cytotoxicity against C57BL/6 mouse neutrophils assessed as cell viability at 100 uM after 2 hrs by lactate dehydrogenase assay relative to control. It is filed as toxicity, Neutrophil. To be noted: read-out: Activity. The method, boiled down: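 Bone-marrow neutrophils from C57BL/6 mice, Percoll-purified (65%/72% interface, ~85-90% purity), plated at 1 × 10^5 cells/well; fresh medium with or without Tween 20 (3%) or compound (0.01−100 μM), quadruplicate; 2 h incubation. LDH released into supernatant measured, 20−30 min at room temperature, stopped with 1 N HCl; absorbance 490 nm minus 690 nm background.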

The next data set concerns Neutrophil. Put plainly: Antiinflammatory activity in C57BL/6 mouse neutrophils assessed as inhibition of neutrophil adhesion to TNFalpha-primed mouse tEnd.1 cells at 0.1 uM preincubated for 1 hr with neutrophils followed by tEND.1 cells addition measured after 1 hr by Giemsa staining-based light microscopic method. Type of data set: functional, cell-based. The method in brief:
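tEnd.1 endothelioma cells (10^4/well, 24 h) primed with mouse TNF-α (10 ng/mL) for 4 h. Bone marrow neutrophils preincubated 1 h with compound (0.1 μM) or fucoidan (25 μg/mL), then added at 50 per tEnd.1 cell for 1 h at 37 °C with shaking. After washing and Giemsa staining, adhesion index = fraction of tEnd.1 with bound neutrophils × neutrophils per tEnd.1 × 100.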

The subject of data set [11] is J774.A1. Put plainly: Antiinflammatory activity in mouse J774A.1 cells assessed as inhibition of zymosan and IFNgamma-induced COX2 expression at 1 to 10 uM preincubated for 1 hr followed by zymosan and IFNgamma addition measured after 24 hrs by Western blot analysis. It is filed as functional, cell-based. The method in brief: (§3)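 J774A.1 cells in six-well plates pretreated 1 h (0.1−10 μM) before zymosan (10 μg per 10^5 cells) and/or IFN-γ (25 U/mL) for 24 h. Lysates (Tris/NaCl/MgCl2/0.5% NP40 with protease inhibitors); 30 μg protein run on 7.5% SDS-PAGE, transferred to PVDF, probed for COX-2, iNOS and α-tubulin.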

For data set [12], the system named is J774.A1. Put plainly: Antiinflammatory activity in mouse J774A.1 cells assessed as inhibition of zymosan and IFNgamma-induced nitric oxide production at 10 uM preincubated for 1 hr followed by zymosan and IFNgamma addition measured after 24 hrs by colorimetric Griess test. It is filed as functional, cell-based. The method, boiled down:
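J774A.1 macrophages (1 × 10^5/well, RPMI/10% FBS) adhered 24 h, preincubated 1 h with compound (0.1−10 μM) or dexamethasone (1 μM), then stimulated with zymosan (10 μg per 10^5 cells) and/or IFN-γ (25 U/mL) for 24 h. Supernatant IL-6 by sandwich ELISA; nitrite by Griess reaction at 540 nm. Quadruplicate wells, two experiments.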

The test system of data set [13] is J774.A1. Kind of data set: Antiinflammatory activity in mouse J774A.1 cells assessed as inhibition of zymosan and IFNgamma-induced iNOS expression at 1 to 10 uM preincubated for 1 hr followed by zymosan and IFNgamma addition measured after 24 hrs by Western blot analysis. Type of data set: functional, cell-based. The method, boiled down:
as §3
On the technique in general: Immunoblotting shows a protein as a band on a membrane.

Molecules are shown by their SMILES. Active and inactive are the calls of the source. No cut-off for these calls is given here. A value given as a limit tells only on which side of the number the result lay.

Regarding `COC(=O)c1cc(O)c(O)c(O)c1` [GALLIC ACID METHYL ESTER], the inhibition entry in the data set on Mus musculus [1], in the data set on Mus musculus [2], in the data set with Mus musculus [5], in the data set with Mus musculus [6], in the data set on Mus musculus [7] and in the data set on Mus musculus [8] was “Active” throughout. Further, the inhibition entry in the data set on Mus musculus [9], in the data set with Neutrophil, in the data set with J774.A1 [11], in the data set with J774.A1 [12] and with J774.A1 [13] was “Active” throughout. Moreover, in the data set with Mus musculus [3], the outcome was Active. Besides, the inhibition in vivo (commonly the change of the read-out against control, counted positive when it falls) at 7 mg/kg in the data set on Mus musculus [4] stood at 74%. Also, the viability at 2 h, 100 µM in data set [10] was at least 92%.

Values taken from ChEMBL document CHEMBL3853307, “Anti-inflammatory Effect of Methyl Gallate on Experimental Arthritis: Inhibition of Neutrophil Recruitment, Production of Inflammatory Mediators, and Activation of Macrophages” (J Nat Prod, 2016).
